# Results reported in ChEMBL document CHEMBL1134294, “A prodrug form of a Plasmodium falciparum glutathione reductase inhibitor conjugated with a 4-anilinoquinoline” (J Med Chem, 2001).
# Tests used:
# Plasmodium falciparum [1] = test: In vitro efficacy for chloroquine-sensitive Plasmodium falciparum F32; conditions: read-out: ED50 (the source's name)
# Plasmodium falciparum [2] = test: In vitro efficacy for chloroquine-sensitive Plasmodium falciparum Thai; conditions: read-out: ED50 (the source's name)
# Plasmodium falciparum [3] = test: In vitro efficacy for chloroquine-sensitive Plasmodium falciparum D6; conditions: read-out: ED50 (the source's name)
# Plasmodium falciparum [4] = test: In vitro efficacy for chloroquine-resistant Plasmodium falciparum FcB1; assay type: functional; conditions: read-out: ED50 (the source's name)
# Summary of the method: (§1)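 Asynchronous cultures in human erythrocytes (0.5% parasitemia, 1% hematocrit) received serially diluted drug, DMSO ≤0.1%. After 24 h at 37 °C, 0.5 μCi [3H]hypoxanthine was added and incubation continued another 24 h. Growth inhibition was taken versus drug-free control, ED50 read from the concentration–response curve, and reported as mean of ≥3 independent experiments.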
# Plasmodium falciparum [5] = test: In vitro efficacy for chloroquine-resistant Plasmodium falciparum W2; assay type: functional; conditions: read-out: ED50 (the source's name)
# Summary of the method: as §1
# Plasmodium falciparum [6] = test: In vitro efficacy for chloroquine-resistant Plasmodium falciparum K1; assay type: functional; conditions: read-out: ED50 (the source's name)
# Summary of the method: as §1
# Mus musculus [7] = test: Percentage excess MST, when used as the chlorohydrate in mice infected with Plasmodium berghei (i.p., 40 mg/kg); assay type: functional; conditions: route intraperitoneal
# Summary of the method: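 Female Swiss CD-1 mice (four weeks, 20–25 g), three per group, were infected ip with about 10^7 P. berghei ANKA parasitized erythrocytes. Dosing was 40 mg/kg in 100% DMSO, given orally at infection, then ip over the following 4 days. Parasitemia was counted daily. Activity was scored as percentage excess mean survival time over DMSO-treated infected controls.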
# [8] = Susceptibility of compound to hydrolysis at 37 degrees C at pH 7.4 phosphate buffer; assay type: ADME
# Summary of the method: (§2)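 Prodrug (100 μM final, from 1 mM stock in 10% aqueous DMSO) is incubated at 37 °C in pH 7.4 phosphate buffer (150 mM NaCl, 4 mM NaH₂PO₄, 25 mM NaHCO₃) or pH 5.0 acetate (150 mM NaCl, 10 mM NaOAc). Half-life of ester disappearance is found by HPLC as the mean of two determinations.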
# [9] = Susceptibility of compound to hydrolysis at 37 degrees C at pH 5.0 acetate medium; assay type: ADME
# Summary of the method: as §2
# Plasmodium berghei = test: Parasitaemia (%) on day 4 in Plasmodium berghei infected mice (Mus musculus) at 40 mg/kg intraperitoneal dose; assay type: functional
# Summary of the method: (§3)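 Female Swiss CD-1 mice (four-week-old, 20–25 g, three per group) are infected ip with about 10⁷ P. berghei ANKA 65 parasitized erythrocytes from a donor. On the day of infection they receive 40 mg/kg orally in 100% DMSO, then daily ip for 4 days. Parasitemia is counted daily. Controls get DMSO only.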
# Plasmodium falciparum [10] = test: Effective dose against chloroquine-resistant Plasmodium falciparum FcB1R; assay type: functional; conditions: read-out: ED50
# Summary of the method: as §1
# [11] = Susceptibility of compound to hydrolysis at 37 degrees C for RPMI-10% human serum; assay type: ADME; conditions: RPMI with 10% human serum
# Summary of the method: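 Prodrug (100 μM final, from 1 mM stock in 10% aqueous DMSO) is held in RPMI with 10% human serum at 37 °C and sampled from 0 to 77.5 h. Samples are mixed with EtOH plus internal reference, centrifuged, and the supernatant is analysed by HPLC. Half-life of ester disappearance is the mean of two determinations.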
# Plasmodium falciparum [12] = test: Effect on protein of chloroquine-resistant Plasmodium falciparum K1 culture after 24 hrs at 150 nM; assay type: functional
# Summary of the method: (§4)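 Synchronized K1 ring cultures were treated 24 h, then saponin-isolated and freeze-thawed. Extract was diluted in 150 mM KH2PO4, pH 8.0, and nucleic acid and protein were estimated from absorbance at 260 and 280 nm. Protein was also measured by dye-binding assay with BSA standard.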
# Plasmodium falciparum [13] = test: Effect on nucleic acid of chloroquine-resistant Plasmodium falciparum K1 culture after 24 hrs at 150 nM; assay type: functional
# Summary of the method: as §4
# Plasmodium falciparum [14] = test: Effect on glutathione content of chloroquine-resistant Plasmodium falciparum K1 culture after 24 hrs at 30 nM; assay type: functional
# Summary of the method: (§5)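 Sorbitol-synchronized K1 rings (5% hematocrit, 3.7% parasitemia) exposed 24 h, then saponin-lysed and freeze-thawed. Extract (40 μL) was deproteinized with 2 volumes of 5% sulfosalicylic acid. Total glutathione was measured by GR-coupled DTNB-GSH recycling against a GSH standard curve. Expressed as nmol/mg protein.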
# [15] = target: T1, Glutathione S-transferase (Plasmodium falciparum) (UniProt Q8ILQ7); test: Effect on glutathione S-transferase (GST) activity of chloroquine-resistant Plasmodium falciparum K1 in culture after 24 hrs treatment at 30 nM conc; assay type: functional
# T1 sequence (whole entry): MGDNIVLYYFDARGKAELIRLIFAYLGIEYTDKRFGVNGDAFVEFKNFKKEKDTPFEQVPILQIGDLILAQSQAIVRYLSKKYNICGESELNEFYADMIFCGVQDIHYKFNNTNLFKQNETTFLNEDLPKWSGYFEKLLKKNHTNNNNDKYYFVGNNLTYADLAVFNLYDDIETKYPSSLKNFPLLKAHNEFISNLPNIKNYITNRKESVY
# Summary of the method: (§6)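 K1 ring-stage cultures (sorbitol-synchronized, 5% hematocrit, 3.7% parasitemia) treated 24 h. Parasites were released with 0.02% saponin (10 min, 37 °C), freeze-thawed three times and the supernatant assayed. GST activity was read spectrophotometrically at 340 nm with 0.5 mM CDNB and 1 mM GSH in 100 mM potassium phosphate, 1 mM EDTA, pH 6.5. Reported as mU/mg protein.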
# Mus musculus [16] = test: Percentage of parasitaemia on day 4 in mice infected with Plasmodium berghei (ip, 40 mg/kg); assay type: functional
# Summary of the method: as §3
# [17] = target: Glutathione reductase (Plasmodium falciparum K1) (UniProt Q94655); test: Effect on glutathione reductase activity of chloroquine-resistant Plasmodium falciparum K1 in culture after 24 hrs treatment at 150 nM conc; assay type: functional
# Chain of Glutathione reductase (Plasmodium falciparum K1) (Q94655 whole entry): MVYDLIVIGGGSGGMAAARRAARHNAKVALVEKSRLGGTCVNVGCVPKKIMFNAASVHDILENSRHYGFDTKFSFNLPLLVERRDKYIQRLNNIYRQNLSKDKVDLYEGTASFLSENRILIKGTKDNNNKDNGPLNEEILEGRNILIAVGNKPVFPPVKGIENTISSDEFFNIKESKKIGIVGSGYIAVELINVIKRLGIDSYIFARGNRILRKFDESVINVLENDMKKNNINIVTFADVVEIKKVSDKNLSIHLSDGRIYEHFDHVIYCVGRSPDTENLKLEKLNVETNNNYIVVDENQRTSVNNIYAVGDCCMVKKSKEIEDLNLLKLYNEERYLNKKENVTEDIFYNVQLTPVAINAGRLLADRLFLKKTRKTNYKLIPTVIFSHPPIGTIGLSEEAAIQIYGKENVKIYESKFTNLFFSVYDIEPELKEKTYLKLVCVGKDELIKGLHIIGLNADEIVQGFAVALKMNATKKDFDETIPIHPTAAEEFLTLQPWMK
# Summary of the method: (§7)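 After 24 h exposure of synchronized K1 ring cultures, parasites were saponin-isolated and freeze-thaw extracts prepared. GR activity was assayed at 25 °C with 100 μM NADPH and 100 μM GSSG in 47 mM potassium phosphate, 200 mM KCl, 1 mM EDTA, pH 6.9, following NADPH consumption at 340 nm.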
# Plasmodium falciparum [18] = test: Effect on protein of chloroquine-resistant Plasmodium falciparum K1 culture after 24 hrs at 30 nM; assay type: functional
# Summary of the method: as §4
# Plasmodium falciparum [19] = test: In vitro efficacy for chloroquine-sensitive Plasmodium falciparum Thai strain; conditions: read-out: ED50 (the source's name)
# Plasmodium falciparum [20] = test: Effect on nucleic acid of chloroquine-resistant Plasmodium falciparum K1 culture after 24 hrs at 500 nM; assay type: functional
# Summary of the method: as §4
# Mus musculus [21] = test: Percentage of parasitaemia on day 11 in mice infected with Plasmodium berghei (ip, 40 mg/kg); assay type: functional
# Summary of the method: as §3
# Plasmodium falciparum [22] = test: Effect on glutathione content of chloroquine-resistant Plasmodium falciparum K1 culture after 24 hrs at 150 nM; assay type: functional
# Summary of the method: as §5
# Plasmodium falciparum [23] = test: Effect on glutathione reductase activity of chloroquine-resistant Plasmodium falciparum K1 culture after 24 hrs at 500 nM; assay type: functional
# Summary of the method: as §7
# Plasmodium falciparum [24] = test: In vitro efficacy for chloroquine-sensitive Plasmodium falciparum D6; conditions: read-out: ED50 (the source's name); remark: listed apart in the source
# [25] = target: T1, Glutathione S-transferase (Plasmodium falciparum); test: Effect on glutathione S-transferase (GST) activity of chloroquine-resistant Plasmodium falciparum K1 in culture after 24 hrs treatment at 150 nM conc; assay type: functional
# Summary of the method: as §6
# [26] = target: Glutathione reductase (Plasmodium falciparum K1) (UniProt Q94655); test: Effect on glutathione reductase activity of chloroquine-resistant Plasmodium falciparum K1 in culture after 24 hrs treatment at 30 nM conc; assay type: functional
# Summary of the method: as §7
# Plasmodium falciparum [27] = test: Effect on nucleic acid of chloroquine-resistant Plasmodium falciparum K1 culture after 24 hrs at 30 nM; assay type: functional
# Summary of the method: as §4
# Plasmodium falciparum [28] = test: Effect on protein of chloroquine-resistant Plasmodium falciparum K1 culture after 24 hrs at 500 nM; assay type: functional
# Summary of the method: as §4
# Mus musculus [29] = test: Percentage of parasitaemia on day 18 in mice infected with Plasmodium berghei (ip, 40 mg/kg); assay type: functional
# Summary of the method: as §3
# Plasmodium falciparum [30] = test: Effect on glutathione content of chloroquine-resistant Plasmodium falciparum K1 culture after 24 hrs at 500 nM; assay type: functional
# Summary of the method: as §5
# Plasmodium falciparum [31] = test: In vitro efficacy for chloroquine-sensitive Plasmodium falciparum F32; conditions: read-out: ED50 (the source's name); remark: listed apart in the source
# [32] = target: T1, Glutathione S-transferase (Plasmodium falciparum); test: Effect on glutathione S-transferase (GST) activity of chloroquine-resistant Plasmodium falciparum K1 in culture after 24 hrs treatment at 500 nM conc; assay type: functional
# Summary of the method: as §6
smiles,measurement,setting,value
CCN(CC)CCCC(C)Nc1ccnc2cc(Cl)ccc12 (configuration not stated) [CHLOROQUINE],EC50,Plasmodium falciparum [1],19 nM
same,EC50,Plasmodium falciparum [2],14.3 nM
same,EC50,Plasmodium falciparum [3],54 nM
same,EC50,Plasmodium falciparum [4],126 nM
same,EC50,Plasmodium falciparum [5],175 nM
same,EC50,Plasmodium falciparum [6],183 nM
CC1=C(CCCCC(=O)OCc2cc(NC(=O)CN3CCCCC3)cc(Nc3ccnc4cc(Cl)ccc34)c2)C(=O)c2c(O)cccc2C1=O,Excess MST,Mus musculus [7],39%
same,half-life,[8],> 80 h
same,half-life,[9],> 80 h
same,Parasitaemia,Plasmodium berghei,9%
same,EC50,Plasmodium falciparum [10],28.7 nM
same,half-life,[11],> 80 h
O=C(CN1CCCCC1)Nc1cc(COC(=O)CCCCCc2ccccc2)cc(Nc2ccnc3cc(Cl)ccc23)c1,EC50,Plasmodium falciparum [10],368 nM
CC1=C(CCCCCC(=O)OCc2cc(NC(=O)CN3CCCCC3)cc(Nc3ccnc4cc(Cl)ccc34)c2)C(=O)c2ccccc2C1=O,Protein,Plasmodium falciparum [12],0.6 mg/mL
same,Excess MST,Mus musculus [7],178%
same,Nucleic acids,Plasmodium falciparum [13],79 ng/mg
same,half-life,[8],> 80 h
same,Glutathione,Plasmodium falciparum [14],14.8 nM/mg
same,GST activity,[15],3.7 mU mg-1
same,Parasitaemia,Mus musculus [16],<0.1%
same,half-life,[9],> 80 h
same,GR activity,[17],8 mU mg-1
same,Protein,Plasmodium falciparum [18],1.1 mg/mL
same,EC50,Plasmodium falciparum [4],23.1 nM
same,EC50,Plasmodium falciparum [5],26.4 nM
same,EC50,Plasmodium falciparum [19],36.5 nM
same,Nucleic acids,Plasmodium falciparum [20],81 ng/mg
same,Parasitaemia,Mus musculus [21],9%
same,Glutathione,Plasmodium falciparum [22],<1 nM/mg
same,GR activity,Plasmodium falciparum [23],6 mU mg-1
same,EC50,Plasmodium falciparum [24],27.7 nM
same,EC50,Plasmodium falciparum [10],23.1 nM
same,GST activity,[25],4.3 mU mg-1
same,GR activity,[26],30 mU mg-1
same,EC50,Plasmodium falciparum [6],29.3 nM
same,Nucleic acids,Plasmodium falciparum [27],89 ng/mg
same,Protein,Plasmodium falciparum [28],0.4 mg/mL
same,Parasitaemia,Mus musculus [29],48%
same,Glutathione,Plasmodium falciparum [30],<1 nM/mg
same,EC50,Plasmodium falciparum [31],25.8 nM
same,GST activity,[32],9.5 mU mg-1
same,half-life,[11],> 80 h
